Measurements collected from several papers.
Protocols differ between the studies behind these lines.
Cell line: HepG2
Read-out: cell growth or viability

| Structure (SMILES) | technique | time | IC50 |
| --- | --- | --- | --- |
| Cc1cccc(NC(=O)NNC(=O)c2ccc(Nc3nccc(-c4ccccn4)n3)cc2)c1 | MTT | – | 23.3 µM |
| O=C(N/N=C/c1cccn1CCCN1CCOCC1)Nc1cc2c(Nc3ccc(F)c(Cl)c3)ncnc2cc1O[C@H]1CCOC1 | MTT | 72 h | 1.89 µM |
| Cc1ccc(-c2ccc(O)cc2)c(C(=C2C=CC(=O)C=C2)c2ccc(O)cc2)c1C#Cc1ccc(O)cc1 | MTT | 48 h | 16.4 µM |
| COc1cc2c(Nc3ccc(NC(=O)c4ccccc4)cc3)ncnc2cc1OCCCN1CCOCC1 | MTS | 72 h | 0.6 µM |
| CN1CCN(CCCn2cccc2/C=N/NC(=O)Nc2cc3c(Nc4ccc(F)c(Cl)c4)ncnc3cc2O[C@H]2CCOC2)CC1 | MTT | 72 h | 0.68 µM |
| CNC(=O)c1cc(Oc2ccc(NC(=O)Nc3ccc(Cl)c(C(F)(F)F)c3)cc2)ccn1 | MTT | 24 h | 16.9 µM |
| Cc1ccc2nc(-c3ccc(F)cc3)n(Cc3ccccc3)c2c1 | MTT | – | 27.2 µM |
| Oc1c(I)cc(Cl)c2cccnc12 | MTT | 48 h | 58.6 µM |
| COc1cccc2c1C(=O)c1c(O)c3c(c(O)c1C2=O)C[C@@](O)(C(=O)CO)C[C@@H]3O[C@H]1C[C@H](N)[C@H](O)[C@H](C)O1 | neutral red | 48 h | 0.23 µg/mL |
| O=C(N/N=C/CN1CCCCC1)Nc1cc2c(Nc3ccc(F)c(Cl)c3)ncnc2cc1O[C@H]1CCOC1 | MTT | 72 h | 0.42 µM |
| O=c1c(O)c(-c2ccc(O)c(O)c2)oc2cc(O)cc(O)c12 | WST-1 | 48 h | 10.1 µM |
| Oc1ncnc2cc(Nc3nc(-c4ccc(F)cc4)cs3)ccc12 | MTT | – | 7.92 µM |
| COc1cc(C2Oc3cc([C@H]4Oc5cc(O)cc(O)c5C(=O)[C@@H]4O)ccc3OC2CO)ccc1O (stereo partly shown) | CCK-8 | 72 h | 24.3 µM |
| CCOc1ccc(-c2nc3ccccc3[nH]2)cc1 | MTT | 48 h | 43.1 µM |
| Cc1cc(=O)oc2ccc(-c3cc(-c4cccs4)nc(N)n3)c(O)c12 | MTT | 72 h | > 128 µg/mL |
| COC1=C2C[C@@H](C)C[C@H](OC)[C@H](O)[C@@H](C)/C=C(\C)[C@H](OC(N)=O)[C@@H](OC)/C=C\C=C(/C)C(=O)NC(=CC1=O)C2=O | MTT | – | 0.041 µM |
| Fc1ccc(-c2nc3ccccc3[nH]2)cc1 | MTT | 48 h | 35.8 µM |
| C#Cc1cccc(Nc2ncnc3cc(OCCOC)c(OCCOC)cc23)c1 | MTT | – | 6.83 µM |
| COc1c(-c2coc3cc4c(cc3c2=O)CC(OC(C)=O)C(C)(C)O4)ccc2c1C=CC(C)(C)O2 (stereo not shown) | WST-1 | 72 h | 124 µM |
| CC1=C(O)C(=O)C=C2C1=CC=C1[C@@]2(C)CC[C@@]2(C)[C@@H]3C[C@](C)(C(=O)OCCCBr)CC[C@]3(C)CC[C@]12C | MTT | 48 h | 1.32 µM |

| Structure (SMILES) | technique | time | IC50 |
| --- | --- | --- | --- |
| Cc1ccc2nc(-c3ccc(N(C)C)cc3)[nH]c2c1 | MTT | 48 h | 35.1 µM |
| COc1cc2ncnc(Nc3ccc(F)c(Cl)c3)c2cc1NC(=O)N/N=C/c1cccn1CCCN(C)C | MTT | 72 h | 0.05 µM |
| Cc1ccc2nc(-c3c(F)cccc3Cl)[nH]c2c1 | MTT | 48 h | > 100 µM |
| CC1=C(O)C(=O)C=C2C1=CC=C1[C@@]2(C)CC[C@@]2(C)[C@@H]3C[C@](C)(C(=O)OCCCCCO)CC[C@]3(C)CC[C@]12C | MTT | 48 h | 10.1 µM |
| COc1ccc(-c2csc(Nc3ccc4c(O)ncnc4c3)n2)cc1 | MTT | – | 17.3 µM |
| COc1cc2ncnc(Nc3ccc(F)c(Cl)c3)c2cc1NC(=O)N/N=C/CN1CCN(C)CC1 | MTT | 72 h | 2.23 µM |
| c1cnc2c(c1)ccc1cccnc12 | MTT | 48 h | > 50 µM |
| Cc1cc(C)n(-c2nc(Nc3ccc(Cl)cc3)nc(-n3nc(C)cc3C)n2)n1 | MTT | 72 h | 19.5 µM |
| O=C(N/N=C/c1cccn1CCN1CCOCC1)Nc1cc2c(Nc3ccc(F)c(Cl)c3)ncnc2cc1O[C@H]1CCOC1 | MTT | 72 h | 1.68 µM |
| Cc1cc(=O)oc2ccc(-c3cc(-c4ccc(Br)cc4)nc(N)n3)c(O)c12 | MTT | 72 h | > 128 µg/mL |
| O=C(N/N=C/c1cccn1CCN1CCCC1)Nc1cc2c(Nc3ccc(F)c(Cl)c3)ncnc2cc1O[C@H]1CCOC1 | MTT | 72 h | 0.64 µM |
| Cc1ccc2nc(-c3ccc(Cl)cc3)n(Cc3ccccc3Cl)c2c1 | MTT | – | 47.9 µM |
| CCCCNC(=O)NNC(=O)c1cccc(Nc2nccc(-c3ccncc3)n2)c1 | MTT | 24 h | > 40 µM |
| Oc1ccccc1-c1nc2ccccc2[nH]1 | MTT | 48 h | 68.3 µM |
| COc1ccc(NC(=O)NNC(=O)c2cccc(Nc3nccc(-c4cccnc4)n3)c2)c(OC)c1 | MTT | 24 h | > 40 µM |
| CC1=C(O)C(=O)C=C2C1=CC=C1[C@@]2(C)CC[C@@]2(C)[C@@H]3C[C@](C)(C(=O)OCCCCCCO)CC[C@]3(C)CC[C@]12C | MTT | 48 h | 10.7 µM |
| COc1cc2ncnc(Nc3ccc(F)c(Cl)c3)c2cc1NC(=O)N/N=C/CN1CCCCC1 | MTT | 72 h | 2.06 µM |
| COC(=O)CN=c1scc(-c2ccccc2)n1-c1ccccc1 | MTT | 72 h | 75.5 µM |
| Fc1cccc(Cl)c1-c1nc2ccccc2[nH]1 | MTT | 48 h | > 100 µM |
| CC1(C)CC[C@]2(C)CC[C@]3(C)C(=CC[C@@H]4[C@@]5(C)CC[C@H](O)C(C)(C)[C@@H]5CC[C@]43C)[C@@H]2C1 | WST-1 | 48 h | 82.8 µM |
